One block for each compound: values may come before it.
What was measured:
[1] = molecular target: T1, DNA polymerase III PolC-type (Bacillus subtilis (strain 168), UniProt P13267); assay: Concentration producing 50% inhibition of Bacillus subtilis […] in the presence of dGTP using DNA Polymerase assay
[2] = molecular target: T1, DNA polymerase III PolC-type; assay: Compound was tested for its inhibitory activity against DNA topoisomerase III Polymerase III using DNA Polymerase assay; IA=Inactive
Method in brief: (§1)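 B. subtilis DNA polymerase III assayed as a truncated reaction: the nucleotide competing with the inhibitor class (dGTP or dATP) was omitted from the mix.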

[3] = molecular target: T1, DNA polymerase III PolC-type; assay: Compound was tested for its inhibitory activity against Bacillus subtilis DNA topoisomerase III using DNA Polymerase assay; method in brief: as §1
[4] = molecular target: T1, DNA polymerase III PolC-type; assay: Concentration producing 50% inhibition of Bacillus subtilis DNA polymerase III in the absence of dGTP using DNA Polymerase assay; details: read-out: Ki; method in brief: as §1
[5] = molecular target: T1, DNA polymerase III PolC-type; assay: Concentration producing 50% inhibition of Bacillus subtilis DNA polymerase III in the absence of dATP using DNA Polymerase assay; NA=Inactive; method in brief: as §1
[6] = molecular target: T1, DNA polymerase III PolC-type; assay: Concentration producing 50% inhibition of Bacillus subtilis DNA polymerase III in the absence of dATP using DNA Polymerase assay; NA= Inactive; method in brief: as §1
[7] = molecular target: T1, DNA polymerase III PolC-type; assay: Concentration producing 50% inhibition of Bacillus subtilis […] in the presence of dATP using DNA Polymerase assay
[8] = molecular target: T1, DNA polymerase III PolC-type; assay: Compound was tested for its inhibitory activity against Bacillus subtilis […] using DNA Polymerase assay; IA=Inactive; method in brief: as §1
[9] = molecular target: T1, DNA polymerase III PolC-type; assay: Concentration producing 50% inhibition of Bacillus subtilis […] in the absence using DNA Polymerase assay

T1 sequence (P13267 whole entry): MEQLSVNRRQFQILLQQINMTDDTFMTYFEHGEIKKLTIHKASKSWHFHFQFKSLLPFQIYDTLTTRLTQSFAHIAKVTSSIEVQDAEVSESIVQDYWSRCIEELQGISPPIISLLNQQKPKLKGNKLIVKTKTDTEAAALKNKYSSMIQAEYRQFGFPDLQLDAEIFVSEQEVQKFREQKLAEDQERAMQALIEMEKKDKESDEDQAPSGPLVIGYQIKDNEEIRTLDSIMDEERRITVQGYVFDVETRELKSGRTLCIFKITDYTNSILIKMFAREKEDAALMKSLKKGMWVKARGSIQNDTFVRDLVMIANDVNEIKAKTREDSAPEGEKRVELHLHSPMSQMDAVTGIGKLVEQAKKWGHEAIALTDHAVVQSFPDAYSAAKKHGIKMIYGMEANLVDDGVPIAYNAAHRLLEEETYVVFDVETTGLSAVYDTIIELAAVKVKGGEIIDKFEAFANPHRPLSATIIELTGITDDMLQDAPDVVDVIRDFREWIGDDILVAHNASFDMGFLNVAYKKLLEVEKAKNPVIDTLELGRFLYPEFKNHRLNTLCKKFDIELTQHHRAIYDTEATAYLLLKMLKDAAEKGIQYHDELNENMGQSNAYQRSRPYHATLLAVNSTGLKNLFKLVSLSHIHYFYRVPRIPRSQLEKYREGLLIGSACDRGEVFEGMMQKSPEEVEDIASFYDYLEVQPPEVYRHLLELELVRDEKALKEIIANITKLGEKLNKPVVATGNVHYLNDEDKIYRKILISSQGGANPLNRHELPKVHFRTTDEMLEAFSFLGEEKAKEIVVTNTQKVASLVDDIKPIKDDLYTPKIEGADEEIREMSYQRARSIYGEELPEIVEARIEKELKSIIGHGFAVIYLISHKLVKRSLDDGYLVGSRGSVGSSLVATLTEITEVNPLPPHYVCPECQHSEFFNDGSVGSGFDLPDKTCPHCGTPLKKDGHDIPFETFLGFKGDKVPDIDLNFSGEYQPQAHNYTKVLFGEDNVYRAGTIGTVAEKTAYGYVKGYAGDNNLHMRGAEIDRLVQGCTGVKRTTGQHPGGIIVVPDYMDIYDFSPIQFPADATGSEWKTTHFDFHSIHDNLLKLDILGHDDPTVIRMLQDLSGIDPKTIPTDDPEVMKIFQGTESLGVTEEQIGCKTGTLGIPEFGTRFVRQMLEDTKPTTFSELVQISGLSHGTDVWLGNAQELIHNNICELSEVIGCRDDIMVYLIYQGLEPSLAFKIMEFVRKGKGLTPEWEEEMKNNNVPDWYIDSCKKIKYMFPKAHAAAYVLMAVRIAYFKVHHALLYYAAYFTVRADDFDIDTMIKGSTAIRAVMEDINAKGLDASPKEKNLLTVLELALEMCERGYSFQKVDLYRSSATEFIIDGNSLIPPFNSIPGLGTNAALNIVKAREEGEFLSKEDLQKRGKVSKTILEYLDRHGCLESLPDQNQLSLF

SMILES: O=c1cc(NCc2ccccc2)[nH]c(=O)[nH]1
Ki [1]: 7.5 µM

SMILES: Cc1ccc(Nc2[nH]c(=O)[nH]c(=O)c2C)cc1
IC50 [4]: 1580 µM

SMILES: Nc1nc(NCc2ccccc2)cc(SCc2ccccc2)n1
Ki [5]: Not Active

SMILES: Nc1nc(NCc2ccccc2)cc(SCc2ccc(Cl)cc2)n1
Ki [6]: Not Active

SMILES: CCc1c(O)nc(O)nc1Nc1ccc(C)cc1
Ki [5]: Not Active

SMILES: Nc1nc(O)cc(Nc2ccc3c(c2)CCC3)n1
Ki [7]: 2 µM

SMILES: Cc1ccc(Nc2nc(O)nc(O)c2Br)cc1
IC50 [4]: 14 µM

SMILES: Cc1ccc(Nc2nc(=O)[nH]c(=O)[nH]2)cc1
IC50 [4]: 70 µM

SMILES: Oc1cc(Nc2ccc3c(c2)CCC3)nc(O)n1
Ki [1]: 0.4 µM

The remaining lines, values ahead:

Ki [2]: Not Active
SMILES: O=Nc1c(O)nc(O)nc1NCc1ccccc1

Ki [3]: 17 µM
SMILES: Nc1nc(Cl)cc(NCc2ccccc2)n1

Ki [7]: 33 µM
SMILES: Nc1nc(O)cc(NCc2ccccc2)n1

IC50 [4]: 2820 µM
SMILES: CCc1c(O)nc(O)nc1NCc1ccccc1

IC50 [4]: 20 µM
SMILES: O=c1nc(NCc2ccccc2)[nH]c(=O)[nH]1

Ki [8]: Not Active
SMILES: Cc1ccc(Nc2nc(O)nc(O)c2N=O)cc1

Ki [9]: 436 µM
SMILES: Cc1c(O)nc(O)nc1NCc1ccccc1

IC50 [4]: 9 µM
SMILES: O=c1[nH]c(NCc2ccccc2)c(I)c(=O)[nH]1

IC50 [4]: 9 µM
SMILES: Oc1nc(O)c(Br)c(NCc2ccccc2)n1

Source: ChEMBL document CHEMBL1123174, “Inhibitors of Bacillus subtilis DNA polymerase III. Influence of modifications in the pyrimidine ring of anilino- and (benzylamino)pyrimidines” (J Med Chem, 1986)
